PubChem BioAssay
Inconclusive results are not listed.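 Rule for the calls, unless noted: active = growth inhibition above 25% in both replicates, a cutoff set 3 SD above the mean; inconclusive = above 25% in only one replicate; inactive = the rest.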

Legend:
[1] = S. cerevisiae growth inhibition in permissive medium (OD615), pilot counter-assay for S. cerevisiae lifespan shortening project, permissive growth control (AID 705); conditions: OD615, 24 h, at 10 µM, hits give high values
In short: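 Material: engineered DeaD yeast; compound dosing: one dose 10 µM, DMSO 0.25% final; measure: yeast growth inhibition indicated by reduced 24 h OD615; detection: OD615 turbidity read; incubation: cells pre-grown 4 h, then 24 h compound exposure, 30 °C humidified; medium: permissive synthetic complete medium with raffinose and galactose carbon sources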

[2] = S. cerevisiae growth inhibition in restrictive medium, OD615, pilot screen, restrictive growth control, yeast lifespan reduction project (AID 706;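 active = growth inhibition above a set limit, 3 SD over mean compound inhibition, in both replicates, cut at about 43% in these data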;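 note: modified DeaD lifespan yeast strain shifted to restrictive glucose medium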); conditions: OD615, 48 h, at 10 µM, hits give high values
In short: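 material = engineered S. cerevisiae DeaD strain | medium = glucose-based CSMM-D restrictive medium | times = 4 h pre-incubation, 48 h exposure at 30 °C | technique = OD615 absorbance reading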

[3] = doxorubicin toxicity protection in MRP-1 cells – H69AR cells, CellTiter-Glo, duplicate, MRP-1 activator project, pilot screen (AID 807;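 active = viability increase at or above a cutoff of the median across tested compounds plus 3 SD, cut at about 8.5% in these data, passing the limit was not always enough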;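 note: compound pretreatment 18-22 h then 72 h combined with doxorubicin; 0% = doxorubicin alone and 100% = vehicle without doxorubicin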); conditions: H69AR viability with doxorubicin, CellTiter-Glo luminescence; at 10 µM; hits give high values
[4] = viability of HCT116 without oncogenic beta-catenin – human colon tumor cells, pilot screen (AID 823;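 active = cell viability at or below a set limit in both duplicate runs, the limit being the all-compound median minus 4 SD, cut at about 23% in these data, passing the limit was not always enough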;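 note: 0% = wells killed by 20 µM Hyamine and 100% = untreated DMSO cell wells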); conditions: HCT116 beta-catenin knockout viability, CellTiter-Glo, 60 h; at 10 µM; hits give low values
[5] = viability of PTEN-null HCT116 cells – cell-based, HCT116 clonal line, CellTiter-Glo, pilot screen (AID 824;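 active = viability at or below 27.92% in each of two runs, the all-compound median minus 4 SD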;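 note: 0% = 20 µM Hyamine control and 100% = vehicle cell control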); conditions: HCT116 PTEN-deleted viability, 60 h, at 10 µM, hits give low values
[6] = RAM pathway blockade in budding yeast – dse1pr::URA3 reporter, 5-FOA selection, pilot screen (AID 869;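 active = inhibition over a set limit, the all-compound mean plus 3 SD, in both replicate runs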;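 note: 0% = DMSO wells with no growth and 100% = 10 µM 1-NA-PP1 with full growth; RAM network block rescues cells from 5-FOA so hits raise OD615 growth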); conditions: S. cerevisiae dse1pr::URA3 5-FOA growth, OD615, 2 d; at 10 µM; hits give high values; strain carries analog-sensitive mutant Cbk1 kinase
[7] = RAM signaling pathway blockade in yeast – S. cerevisiae, Pdr1DBD-CYC8 efflux-inhibited sensitized strain, primary screen (AID 1298;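 active = RAM network inhibition above 8.4% in each of two replicates, 3 SD over the compound average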;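 note: 0% = DMSO untreated cells without growth and 100% = 10 µM 1-NA-PP1 full growth; higher means more yeast growth rescued from 5-FOA killing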); conditions: S. cerevisiae cbk1-as DSE1-URA3 strain, 5-FOA growth OD615, 2 d; at 50 µM; hits give high values

COc1ccc(Cl)cc1C(=O)NCC(c1ccco1)N1CCCC1 (centres undefined)
inactive: growth inhibition [1] -8.88% | growth inhibition [2] -4.32% | viability increase [3] -3.47% | viability [4] 81% | viability [5] 80.7% | inhibition [6] 2.23% | RAM network inhibition [7] 10.1%

CC1=CCC2C(=O)N(c3ccc(C)c(Br)c3)C(=O)C2C1 (centres undefined)
inactive: growth inhibition [1] 5.96% | growth inhibition [2] -0.835% | viability increase [3] 0.55% | viability [4] 99.5% | viability [5] 95.4% | inhibition [6] 0.08% | RAM network inhibition [7] 0%

CCCc1cc(=O)oc2cc3occ(C)c3cc12
inactive: growth inhibition [1] -10.3% | growth inhibition [2] 2.5% | viability increase [3] -2.52% | viability [4] 93.6% | viability [5] 97.6% | inhibition [6] 1.23% | RAM network inhibition [7] 4.79%

Cn1c(=O)oc2cc(S(=O)(=O)NCCN3CCN(c4ccccc4F)CC3)ccc21
inactive: growth inhibition [1] -14.7% | growth inhibition [2] 0.235% | viability increase [3] -2.88% | viability [4] 100% | viability [5] 88.8% | inhibition [6] 0.835% | RAM network inhibition [7] 1.48%

COc1ccc(Cl)cc1S(=O)(=O)N1CCN=C1C
inactive: growth inhibition [1] 1.52% | growth inhibition [2] -3.21% | viability increase [3] -2.75% | viability [4] 90.8% | viability [5] 90% | inhibition [6] 0.03% | RAM network inhibition [7] 7.99%

COc1ccc(C/C(N)=N/n2cnnc2)cc1
inactive: growth inhibition [1] 2.64% | growth inhibition [2] -3.72% | viability increase [3] 0.39% | viability [4] 100% | viability [5] 106% | inhibition [6] 0.64% | RAM network inhibition [7] 3.02%

COc1ccccc1CCNC(=O)c1cnn2c(C(F)F)cc(C)nc12
inactive: growth inhibition [1] -0.75% | growth inhibition [2] 11.3% | viability increase [3] -0.37% | viability [4] 103% | viability [5] 97.7% | inhibition [6] -0.1% | RAM network inhibition [7] 4.32%

CCOc1ccc(N(CC(=O)Nc2ccc(OC)cc2)S(=O)(=O)c2c(C)noc2C)cc1
inactive: growth inhibition [1] -8.01% | growth inhibition [2] -2.61% | viability increase [3] -3.3% | viability [4] 83.5% | viability [5] 73.9% | inhibition [6] 3.53% | RAM network inhibition [7] 4.12%

O=C(O)CCCC(=O)Nc1ccc(Cl)c(Cl)c1
inactive: growth inhibition [1] 4.12% | growth inhibition [2] -2% | viability increase [3] -0.13% | viability [4] 95.4% | viability [5] 98.1% | inhibition [6] 0.165% | RAM network inhibition [7] 1.64%

COc1ccc(NC(=O)Nc2nnc(N3CCCCC3C)s2)cc1OC (centres undefined)
inactive: growth inhibition [1] -5.21% | growth inhibition [2] -10.4% | viability increase [3] -1.91% | viability [4] 99.2% | viability [5] 97.4% | inhibition [6] 2.48% | RAM network inhibition [7] 3.85%

COc1ccc(C2CC(c3ccc(Cl)cc3)n3nc(N)nc3N2)cc1 (centres undefined)
inactive: growth inhibition [1] -5.72% | growth inhibition [2] 10.7% | viability increase [3] 2.46% | viability [4] 100% | viability [5] 95.1% | inhibition [6] 3.23% | RAM network inhibition [7] 4.44%

CCC(=O)N=c1sc2cc(F)cc(F)c2n1C
inactive: growth inhibition [1] -6.05% | growth inhibition [2] -7.75% | viability increase [3] -5.39% | viability [4] 93.4% | viability [5] 87.8% | inhibition [6] 1.4% | RAM network inhibition [7] 3.13%

Cc1cc(NCc2ccc3c(c2)OCO3)n2nc(C)nc2n1
inactive: growth inhibition [1] -16.8% | growth inhibition [2] -2% | viability increase [3] -0.9% | viability [4] 94.4% | viability [5] 87.5% | inhibition [6] 0.44% | RAM network inhibition [7] -0.15%

COC(=O)C1C2C=CC3(CN(C(C)C)C(=O)C13)O2 (centres undefined)
inactive: growth inhibition [1] -11.7% | growth inhibition [2] -17.2% | viability increase [3] -1.07% | viability [4] 106% | viability [5] 102% | inhibition [6] -0.215% | RAM network inhibition [7] 1.89%

COC(=O)CCC(=O)Nc1nc(-c2ccccc2)cs1
inactive: growth inhibition [1] -18.5% | growth inhibition [2] -17.9% | viability increase [3] -0.35% | viability [4] 99% | viability [5] 99.1% | inhibition [6] 0.475% | RAM network inhibition [7] 11%

Cc1cc(Nc2ccc(F)c(Cl)c2)n2nc(C)nc2n1
inactive: growth inhibition [1] 1.03% | growth inhibition [2] 15.8% | viability increase [3] -3.61% | viability [4] 97.2% | viability [5] 92.4% | inhibition [6] 1.94% | RAM network inhibition [7] 0.68%

Cn1c(NC(=O)Cc2ccc(F)cc2)cc(=O)n(C)c1=O
inactive: growth inhibition [1] -5.41% | growth inhibition [2] -2.77% | viability increase [3] 3.42% | viability [4] 109% | viability [5] 95.4% | inhibition [6] 1.83% | RAM network inhibition [7] 0.62%

COc1ccc(CC(=O)N2CC3(C)CC2CC(C)(C)C3)cc1OC (centres undefined)
inactive: growth inhibition [1] -8.12% | growth inhibition [2] -2.29% | viability increase [3] -2.91% | viability [4] 92.7% | viability [5] 88.2% | inhibition [6] 2.62% | RAM network inhibition [7] 6.83%

COc1ccc(OC)c(NC(=O)C2CCCN2C(=O)C2CCC(C)CC2)c1 (centres undefined)
inactive: growth inhibition [1] -14.1% | growth inhibition [2] 6.52% | viability increase [3] -5.02% | viability [4] 88.5% | viability [5] 91.6% | inhibition [6] 0.895% | RAM network inhibition [7] -0.32%

COC(=O)CC1SC(=O)NC1=Nc1ccccc1 (centres undefined)
inactive: growth inhibition [1] -7.63% | growth inhibition [2] -0.1% | viability increase [3] 0.96% | viability [4] 106% | viability [5] 89.1% | inhibition [6] 1.42% | RAM network inhibition [7] 4.94%

CCCSc1nnc(Cn2c(=O)sc3ccccc32)n1C
inactive: growth inhibition [1] -15.8% | growth inhibition [2] -38% | viability increase [3] -2.24% | viability [4] 94.3% | viability [5] 87.1% | inhibition [6] 0.415% | RAM network inhibition [7] -0.25%

CCOc1ccc(-c2cc(CCCC(=O)NCc3cccnc3)no2)cc1
inactive: growth inhibition [1] 0.205% | growth inhibition [2] 12.9% | viability increase [3] -3.69% | viability [4] 82.2% | viability [5] 92.9% | inhibition [6] 0.54% | RAM network inhibition [7] 2.74%

COc1ccccc1N1CCN(C(=O)c2cc3cc(Br)ccc3oc2=O)CC1
inactive: growth inhibition [1] 2.45% | growth inhibition [2] -11.9% | viability increase [3] -0.94% | viability [4] 110% | viability [5] 94.1% | inhibition [6] 2.47% | RAM network inhibition [7] 1.96%

Cc1nn(Cc2ccc(Cl)c(Cl)c2)c(C)c1NC(=O)c1cc(C2CC2)on1
inactive: growth inhibition [1] -10.7% | growth inhibition [2] 1.77% | viability increase [3] 1.41% | viability [4] 79% | viability [5] 84.7% | inhibition [6] 0.125% | RAM network inhibition [7] 2.79%

CC(=O)NCc1nc2ccccc2n1Cc1ccccc1C
inactive: growth inhibition [1] 2.5% | growth inhibition [2] -3.57% | viability increase [3] -2.27% | viability [4] 101% | viability [5] 95.7% | inhibition [6] 1.05% | RAM network inhibition [7] 2.57%

Nc1nc2n(n1)C(c1ccco1)CC(c1ccc(F)cc1)N2 (centres undefined)
inactive: growth inhibition [1] -0.245% | growth inhibition [2] 11.6% | viability increase [3] 1.69% | viability [4] 98.4% | viability [5] 101% | inhibition [6] 0.45% | RAM network inhibition [7] 4.49%

CCN(CC)S(=O)(=O)c1ccc2c3c(cccc13)C(=O)N2
inactive: growth inhibition [1] -12.1% | growth inhibition [2] -11.4% | viability increase [3] -4.61% | viability [4] 97.1% | viability [5] 96.8% | inhibition [6] 2.06% | RAM network inhibition [7] 4.63%

Cc1cccnc1NC(=O)c1c(O)c2ccccc2n(C)c1=O
inactive: growth inhibition [1] 3.49% | growth inhibition [2] 11.4% | viability increase [3] -3.77% | viability [4] 92% | viability [5] 98% | inhibition [6] -0.005% | RAM network inhibition [7] -1.38%

Clc1ccc(-n2ncc3c(N4CCCCCC4)ncnc32)cc1
inactive: growth inhibition [1] 1.26% | growth inhibition [2] -16.7% | viability increase [3] -0.56% | viability [4] 83.5% | viability [5] 78.5% | inhibition [6] -0.14% | RAM network inhibition [7] 8.42%

COc1ccc(-c2cn3c(C)c(C(=O)NCc4ccc5c(c4)OCO5)sc3n2)cc1
inactive: growth inhibition [1] -4.21% | growth inhibition [2] 7.5% | viability increase [3] -3.02% | viability [4] 99.8% | viability [5] 100% | inhibition [6] 3.06% | RAM network inhibition [7] 3.34%

COc1ccc(S(=O)(=O)N(C)c2c(C)n(C)n(-c3ccccc3)c2=O)cc1OC
inactive: growth inhibition [1] -5.13% | growth inhibition [2] 0.325% | viability increase [3] -1.65% | viability [4] 95.5% | viability [5] 102% | inhibition [6] 0.535% | RAM network inhibition [7] 3.38%

O=C1C2C3C=CC(C3)C2C(=O)N1c1ccccc1 (centres undefined)
inactive: growth inhibition [1] -0.875% | growth inhibition [2] 4.47% | viability increase [3] 0.71% | viability [4] 100% | viability [5] 98.7% | inhibition [6] 1.81% | RAM network inhibition [7] 1.49%

O=C(NCc1cccs1)C1CCCN(S(=O)(=O)c2cccc3cccnc23)C1 (centres undefined)
inactive: growth inhibition [1] 8.41% | growth inhibition [2] 2.37% | viability increase [3] -1.59% | viability [4] 94.8% | viability [5] 90.4% | inhibition [6] 1.41% | RAM network inhibition [7] 2.64%

CC1CCCC(C)N1C(=O)Cn1c(=O)sc2ccccc21 (centres undefined)
inactive: growth inhibition [1] -4.41% | growth inhibition [2] 8.62% | viability increase [3] -3.08% | viability [4] 97.8% | viability [5] 90.6% | inhibition [6] 0.87% | RAM network inhibition [7] 4.18%

O=c1c2c3c(sc2nc2n1CCCCC2)CCCC3
inactive: growth inhibition [1] -12.6% | growth inhibition [2] -15.5% | viability increase [3] -1.02% | viability [4] 90.4% | viability [5] 85.6% | inhibition [6] 0.635% | RAM network inhibition [7] 0.62%

O=C(C1=C(O)C(=O)N(c2ncccn2)C1c1cccs1)c1ccco1 (centres undefined)
inactive: growth inhibition [1] 0.75% | growth inhibition [2] 7.12% | viability increase [3] -4.29% | viability [4] 86.5% | viability [5] 85.3% | inhibition [6] 1.54% | RAM network inhibition [7] 1.69%

COc1ccc(CNC(=O)c2cnc3scc(C)n3c2=O)cc1
inactive: growth inhibition [1] -13.9% | growth inhibition [2] -6.35% | viability increase [3] 3.79% | viability [4] 102% | viability [5] 93.8% | inhibition [6] 0.925% | RAM network inhibition [7] 11.9%
